Source: PubChem
LMPTP block – LMPTP phosphatase inhibitors, primary screen, biochemical, fluorescence intensity, uHTS | inhibition, % at 20 µM | recombinant LMPTP-A, OMFP fluorogenic substrate | Low molecular weight phosphotyrosine protein phosphatase (Homo sapiens), P24666 | 360,000 tested, 0.22% active;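 active = compounds that cut the enzyme signal by at least half of the control window in the single-dose screen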;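 also: plate controls were DMSO wells with enzyme plus substrate for no effect and substrate without enzyme for full effect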
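Assay system: LMPTP-A enzyme. Input: 0.625 nM LMPTP-A final. Probe or stimulus: 400 µM OMFP. Compound dosing: single 20 µM dose. Schedule: 50 min dark incubation at room temperature. Detection: fluorescence intensity of OMFP turnover product. Read-out: percent inhibition versus substrate-only and uninhibited controls. Benchmarks: no-enzyme low control, uninhibited high control.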
Scp-1 inhibitor – Scp-1 phosphatase inhibitors, primary screen, biochemical, colorimetric, uHTS; Carboxy-terminal domain RNA polymerase II polypeptide A small phosphatase 1 (Homo …; Recombinant Scp1, phosphopeptide, malachite green phosphate absorbance; inhibition, % at 20 µM; 340,000 tested, 0.88% active; AID 493091, 2011;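 active = inhibition above about 50% at 20 µM, limit read from the data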;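 also: plate controls were DMSO wells with enzyme for no effect and wells lacking enzyme for full effect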
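Incubation: 45 min enzyme reaction at room temperature / System: truncated SCP-1 phosphatase (76-261aa) / Reagent: Phospho 17-mer peptide substrate / Buffer or medium: Acidic Tris acetate buffer with magnesium and detergent / Signal: absorbance at 630 nm / Doses: one concentration, 20 µM, with 1.0% DMSO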
DNMT1 inh – human DNMT1 methyltransferase inhibitors, primary screen, biochemical, molecular beacon, fluorescence, HinP1I cleavage, uHTS; DNA (cytosine-5)-methyltransferase 1 (Homo sapiens), P26358; inhibition (reported as % activation of signal), % at 10 µM; 360,000 tested, 0.83% active; AID 588458, 2011; in the data active = inhibition above about 50%
GRK2 inh – compounds blocking aptamer binding on GRK2 – biochemical, human GRK2, bead flow cytometry, HTS, primary screen | Beta-adrenergic receptor kinase 1 (Homo sapiens), P25098 | FAM-aptamer displacement from GRK2 | inhibition of aptamer binding, % at 10 µM | 330,000 tested, 0.59% active;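 active = inhibition of aptamer binding above 40%, roughly 3 SD of noise, on plates passing a quality check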;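 also: median bead fluorescence of bound FAM aptamer so fluorescent compounds give negative values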
Target sequence (P25098 whole entry, looked up): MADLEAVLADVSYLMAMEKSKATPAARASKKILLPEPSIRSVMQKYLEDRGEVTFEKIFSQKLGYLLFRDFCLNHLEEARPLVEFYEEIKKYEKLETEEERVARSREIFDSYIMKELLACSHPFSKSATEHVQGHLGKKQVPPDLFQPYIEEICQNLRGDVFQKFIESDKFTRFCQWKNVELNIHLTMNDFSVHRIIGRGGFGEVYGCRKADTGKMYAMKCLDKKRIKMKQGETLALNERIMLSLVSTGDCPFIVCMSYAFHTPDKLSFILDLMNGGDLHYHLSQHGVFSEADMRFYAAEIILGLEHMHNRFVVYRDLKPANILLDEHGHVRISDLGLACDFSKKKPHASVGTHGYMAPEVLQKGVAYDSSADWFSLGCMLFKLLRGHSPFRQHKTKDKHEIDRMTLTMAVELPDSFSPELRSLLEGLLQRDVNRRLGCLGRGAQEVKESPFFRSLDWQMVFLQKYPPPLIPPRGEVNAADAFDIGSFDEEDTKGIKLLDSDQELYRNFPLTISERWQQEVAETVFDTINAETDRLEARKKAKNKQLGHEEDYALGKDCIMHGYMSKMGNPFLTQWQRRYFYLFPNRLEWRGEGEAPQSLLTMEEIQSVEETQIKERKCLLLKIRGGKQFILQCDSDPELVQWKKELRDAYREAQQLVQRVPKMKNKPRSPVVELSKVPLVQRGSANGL
SUMO1-SIM PPI – modulators of SUMO1 protein-protein interactions, primary screen, biochemical, uHTS. 360,000 tested, 0.33% active. Small ubiquitin-related modifier 1 (Homo sapiens), P63165. inhibition, % at 20 µM. SUMO1 binding to a labelled peptide, TR-FRET, 1 h; in the data active = inhibition above about 37%
STEP block – STEP phosphatase inhibitors, primary screen, biochemical, fluorescence intensity, uHTS; Tyrosine-protein phosphatase non-receptor type 5 (Homo sapiens), P54829; recombinant STEP, OMFP fluorogenic substrate; inhibition, % at 20 µM; 360,000 tested, 0.25% active; AID 588621, 2011;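 active = inhibition at 20 µM, scaled per plate between control wells, above about 37%, limit read from the data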;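 also: 0% = DMSO with enzyme and substrate and 100% = substrate only without enzyme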
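Assay system: isolated STEP enzyme. Buffer or medium: pH 6.0 Bis-Tris with DTT and Tween 20. Also added: fluorogenic phosphatase substrate OMFP at 25 µM final. Dosing: 20 µM, 1% DMSO. Timing: 20 min reaction, room temperature, in the dark. Measured by: fluorescence intensity, excitation 480 nm, emission 540 nm. Evaluation: normalized % inhibition.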
DNMT1 confirm – DNMT1 methyltransferase inhibitor retest, confirmation, biochemical, molecular beacon, fluorescence, single concentration; shares compounds with DNMT1 inh; DNMT1 molecular beacon HinP1I cleavage; inhibition, % at 10 µM; 2,300 tested, 8% active;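 active = average inhibition of at least 30% in the single-concentration confirmation test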
Beacon interf – beacon fluorescence artifact counter-screen; shares compounds with DNMT1 inh; DNMT1 molecular beacon spectral interference counterscreen, fluorescence 485/520; activation (fluorescence interference), % at 10 µM; 2,300 tested, 1% active; AID 602387;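 active = activation of at least 30% at 10 µM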;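 also: DNMT1 catalytic domain with a HinP1I cleavage step and a FAM/dabcyl DNA beacon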
Starred values were filed as active, the others as inactive; ! = a repeat was not active. Compounds with a hit are over-represented: about 2.1% of the library has one in this group of screens.

O=C1N/C(=C/c2ccc(Br)cc2)C(O)=C1C=NCc1ccccc1 was read as LMPTP block 0.5, Scp-1 inhibitor -1.8, DNMT1 inh 61.9*, GRK2 inh 0.0, SUMO1-SIM PPI -2.5, STEP block -1.5, DNMT1 confirm 0.1 and Beacon interf 1.4.
O=C(Nc1ccn(C2CCC(CO)O2)c(=O)n1)c1ccccc1 (stereo not given) was read as LMPTP block -1.3, DNMT1 inh -1.6, SUMO1-SIM PPI 2.8 and STEP block 2.9.
Screening COc1ccc(C(C(=O)NC2CCCC2)N(C(=O)c2snc(-c3ccc(F)cc3)c2N)c2ccccc2)cc1 (stereo not given) returned LMPTP block -3.9, Scp-1 inhibitor -2.4, DNMT1 inh 57.8*, GRK2 inh 1.0, SUMO1-SIM PPI 1.8, STEP block -0.8, DNMT1 confirm 2.8 and Beacon interf 3.8.
CC(=O)Nc1ccc(S(=O)(=O)Nc2nc3ccccc3nc2Nc2ccc(C(=O)O)c(O)c2)cc1 was read as LMPTP block 7.7, Scp-1 inhibitor 87.2*, DNMT1 inh 77.5*, GRK2 inh 16.0, SUMO1-SIM PPI 56.8*, STEP block 12.3, DNMT1 confirm 4.4 and Beacon interf 13.3.
Screening Cn1c(N2CCN(C(=O)NCc3ccccc3)CC2)nc2ccccc21 returned LMPTP block -1.0, Scp-1 inhibitor 2.5, DNMT1 inh 1.4, GRK2 inh 0.0, SUMO1-SIM PPI 1.9 and STEP block -3.3.
Screening CC1=NN(c2cccc([N+](=O)[O-])c2)C(=O)C1 returned LMPTP block 1.9, Scp-1 inhibitor -6.2, DNMT1 inh -8.8, GRK2 inh 0.0, SUMO1-SIM PPI 0.1 and STEP block 0.7.
For CCOc1ccc2nc(NC3=NC(C)(C)C=C(C)N3)nc(C)c2c1 the results were LMPTP block 8.2, Scp-1 inhibitor -0.7, DNMT1 inh -3.2, GRK2 inh 0.0, SUMO1-SIM PPI -9.6 and STEP block 3.3.
N#C/C(=C\c1c(N2CCN(Cc3ccccc3)CC2)nc2ccccn2c1=O)S(=O)(=O)c1ccccc1 was read as LMPTP block 4.4, Scp-1 inhibitor 4.0, DNMT1 inh -0.8, GRK2 inh 1.0, SUMO1-SIM PPI -13.4 and STEP block 0.4.
For COc1ccc(CCNC(=O)/C=C/c2ccco2)cc1OC the results were LMPTP block -0.1, Scp-1 inhibitor 1.4, DNMT1 inh 1.6, GRK2 inh 3.0, SUMO1-SIM PPI -6.1 and STEP block 1.1.
Screening COc1ccc(OCC(O)CN2CCc3ccccc3C2)cc1 (stereo not given) returned LMPTP block -2.0, Scp-1 inhibitor -3.1, DNMT1 inh -0.3, GRK2 inh 2.0, SUMO1-SIM PPI 7.2 and STEP block -1.2.
Screening CC(=O)Nc1ccc(NC(=O)C2CCCN2C(=O)NCc2ccccc2)cc1 (stereo not given) returned LMPTP block -1.2, Scp-1 inhibitor -7.4, DNMT1 inh 87.5*, GRK2 inh 0.0, SUMO1-SIM PPI 1.3, STEP block 4.3, DNMT1 confirm 1.5 and Beacon interf 2.6.
`COc1ccc(C(C)(NC(C)=O)c2nc(-c3cccc(F)c3)cs2)cc1` (stereo not given) gave LMPTP block 0.2, DNMT1 inh 0.4, SUMO1-SIM PPI 3.9 and STEP block 1.1.
COc1ccc2cc(/C=N/NC(=O)CSCc3ccc([N+](=O)[O-])cc3)c(Cl)nc2c1 was read as LMPTP block 0.8, Scp-1 inhibitor -7.7, DNMT1 inh 64.5*, GRK2 inh 0.0, SUMO1-SIM PPI 3.7, STEP block -2.4, DNMT1 confirm 6.0 and Beacon interf 1.0.
For CC1CCc2c(sc3ncnc(SCC(=O)Nc4ccc(C(=O)O)cc4)c23)C1 (stereo not given) the results were LMPTP block 36.4, Scp-1 inhibitor -5.5, DNMT1 inh 2.4, GRK2 inh 0.0, SUMO1-SIM PPI 18.6 and STEP block 2.1.
For COc1ccc(/C=C2/SC(=O)N(CCC(=O)Nc3ccc(C)cc3)C2=O)cc1OC the results were GRK2 inh 0.0.
CC(C)C[C@H]1CN(CCCC[C@@H]2CNC(=O)C(=O)N2CC2CCCCC2)C(=O)C(=O)N1Cc1ccccc1 was read as LMPTP block -0.9 and SUMO1-SIM PPI 4.8.
Screening CCOC(=O)/C=C1\SCC(=O)N1CC(=O)NCCc1ccc(F)cc1 returned LMPTP block -0.3, Scp-1 inhibitor -7.0, DNMT1 inh -1.6, GRK2 inh 0.0, SUMO1-SIM PPI 2.3 and STEP block -1.1.
COC(=O)c1cc2occc2n1Cc1nc(-c2ccccc2Cl)oc1C was read as LMPTP block 0.5, Scp-1 inhibitor -12.9, DNMT1 inh 85.9*, GRK2 inh 7.0, SUMO1-SIM PPI 1.7, STEP block -12.3, DNMT1 confirm 1.2 and Beacon interf 1.7.
For Cc1ccccc1NC(=O)C1CCCN1S(=O)(=O)c1ccc2c(c1)n(C)c(=O)c(=O)n2C (stereo not given) the results were LMPTP block -1.5, Scp-1 inhibitor -9.8, DNMT1 inh 5.5, GRK2 inh 2.0, SUMO1-SIM PPI 5.2 and STEP block -8.3.
COCCn1c(SCC(=O)Nc2ccc(F)cc2)nc2ccccc2c1=O was read as LMPTP block -1.1, Scp-1 inhibitor -9.9, DNMT1 inh 83.0*, GRK2 inh 1.0, SUMO1-SIM PPI -0.7, STEP block -0.6, DNMT1 confirm 1.5 and Beacon interf 2.3.
Cc1ccc(-n2nc3c4c(cccc4c2=O)-c2ccccc2-3)cc1 was read as LMPTP block 4.2, Scp-1 inhibitor -4.7, DNMT1 inh 52.5*, GRK2 inh 3.0, SUMO1-SIM PPI -5.8, STEP block 2.1, DNMT1 confirm 2.4 and Beacon interf 0.0.
For C[c-]1[c-](C)[c-](C)[c-](C)[c-]1C.[Fe].c1cc2nccc(N3CCCC3)[c-]2c1 (stereo not given) the results were LMPTP block 71.0*, Scp-1 inhibitor 68.5*!, DNMT1 inh 102.0*!, GRK2 inh 33.0, SUMO1-SIM PPI 119.8*, STEP block 76.6*, DNMT1 confirm 4.2 and Beacon interf 4.1.
CC(=O)c1cccc(NC(=O)CN2C(=O)C3C4C=CC(C4)C3C2=O)c1 (stereo not given) was read as LMPTP block 0.4, Scp-1 inhibitor 0.2, DNMT1 inh 50.1*, GRK2 inh 0.0, SUMO1-SIM PPI -2.4, STEP block -2.8, DNMT1 confirm 0.8 and Beacon interf 1.4.
